From paper PMC4083110 (Molecular & Cellular Proteomics : MCP, 2014)
Values belong to the substance of their own block, whether it stands above or below them.

Experiments:
[1] = system: c-Src family kinase SH2 domains; experiment: FP saturation binding, domain family; parameters: species or system human; settings: result in words
How it was run: (§1)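 Multi-SH2 genes were used as tandem proteins that kept the linker residues. Automated high-throughput FP saturation binding was run against 178 synthetic phosphopeptides from RTK, GAB1 and androgen receptor tyrosine sites. Millipolarization readings were fitted to P_obs = Pmax·[Protein]/(K_D+[Protein]) by least squares regression to give K_D.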

SH2D1B SH2 domain = biological target: T1, SH2D1B SH2 domain (Homo sapiens, UniProt O14796); experiment: FP saturation binding; settings: result in words
T1 sequence (O14796 5-101 limits assumed): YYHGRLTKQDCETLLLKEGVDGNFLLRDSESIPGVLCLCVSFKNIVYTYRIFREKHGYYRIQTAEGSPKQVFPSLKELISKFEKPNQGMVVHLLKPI
How it was run: as §1

[2] = system: tensin family SH2 domains; experiment: FP saturation binding, domain family; parameters: species or system human; settings: result in words
How it was run: as §1

SH2D1A SH2 domain = SH2D1A SH2 domain (Homo sapiens, UniProt O60880); experiment: FP saturation binding; settings: result in words
How it was run: as §1

PLCG1 SH2 domains = biological target: T2, PLCG1 SH2 domains (Homo sapiens, UniProt P19174); experiment: FP saturation binding, construct not stated; settings: result in words
T2 sequence (P19174 550-756 limits assumed): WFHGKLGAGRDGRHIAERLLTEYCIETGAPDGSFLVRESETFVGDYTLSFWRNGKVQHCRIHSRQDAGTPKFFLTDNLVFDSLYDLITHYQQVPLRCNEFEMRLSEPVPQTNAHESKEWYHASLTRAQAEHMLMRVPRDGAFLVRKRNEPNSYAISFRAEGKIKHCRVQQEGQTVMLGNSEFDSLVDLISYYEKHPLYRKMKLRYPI
How it was run: as §1

RASA1 SH2 domains = biological target: T3, RASA1 SH2 domains (Homo sapiens, UniProt P20936); experiment: FP saturation binding, construct not stated; settings: result in words
T3 sequence (P20936 181-441 limits assumed): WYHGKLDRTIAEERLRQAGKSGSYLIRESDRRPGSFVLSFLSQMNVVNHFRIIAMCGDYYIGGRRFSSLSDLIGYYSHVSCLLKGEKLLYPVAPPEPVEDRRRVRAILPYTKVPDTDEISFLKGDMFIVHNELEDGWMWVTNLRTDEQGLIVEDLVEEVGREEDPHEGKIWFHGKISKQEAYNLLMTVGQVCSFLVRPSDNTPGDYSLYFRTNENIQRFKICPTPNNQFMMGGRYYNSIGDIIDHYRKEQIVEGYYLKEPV
How it was run: as §1

Shp2/PTPN11 SH2 domain = biological target: T4, Shp2/PTPN11 SH2 domain (Homo sapiens, UniProt Q06124); experiment: FP saturation binding, construct not stated; settings: result in words
T4 sequence (Q06124 2-593): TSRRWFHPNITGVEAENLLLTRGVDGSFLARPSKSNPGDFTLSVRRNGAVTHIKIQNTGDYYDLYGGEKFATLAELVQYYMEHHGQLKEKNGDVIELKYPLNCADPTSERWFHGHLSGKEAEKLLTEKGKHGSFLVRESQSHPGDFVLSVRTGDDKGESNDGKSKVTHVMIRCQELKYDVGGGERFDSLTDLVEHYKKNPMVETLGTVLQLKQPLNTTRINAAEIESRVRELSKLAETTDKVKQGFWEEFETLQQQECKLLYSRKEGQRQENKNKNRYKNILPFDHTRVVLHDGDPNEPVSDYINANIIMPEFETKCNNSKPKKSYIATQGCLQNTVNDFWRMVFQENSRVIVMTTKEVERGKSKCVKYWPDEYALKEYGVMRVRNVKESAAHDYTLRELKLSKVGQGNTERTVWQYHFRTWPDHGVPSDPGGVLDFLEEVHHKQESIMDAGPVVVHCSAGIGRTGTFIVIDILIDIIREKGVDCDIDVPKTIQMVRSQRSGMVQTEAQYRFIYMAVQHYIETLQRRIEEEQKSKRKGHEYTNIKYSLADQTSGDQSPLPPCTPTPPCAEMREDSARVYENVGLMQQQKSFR
How it was run: as §1

SHC1 SH2 domain = biological target: T5, SHC1 SH2 domain (Homo sapiens, UniProt P29353); experiment: FP saturation binding; settings: result in words
T5 sequence (P29353 488-579 limits assumed): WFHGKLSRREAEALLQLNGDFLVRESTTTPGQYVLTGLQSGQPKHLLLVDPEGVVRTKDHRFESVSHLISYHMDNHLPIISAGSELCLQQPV
How it was run: (§2)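 Tandem SH2 proteins were kept with their linkers. Synthetic phosphotyrosine peptides were run in automated high-throughput FP saturation binding. Millipolarization was fitted to Pobs = Pmax·[Protein]/(KD+[Protein]) by least squares to give KD per protein/peptide pair.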

[3] = biological target: T6, SHC1 PTB domain (SHC1.PTB) (Homo sapiens, UniProt P29353); experiment: FP saturation binding; settings: result in words
T6 sequence (P29353 156-339 limits assumed): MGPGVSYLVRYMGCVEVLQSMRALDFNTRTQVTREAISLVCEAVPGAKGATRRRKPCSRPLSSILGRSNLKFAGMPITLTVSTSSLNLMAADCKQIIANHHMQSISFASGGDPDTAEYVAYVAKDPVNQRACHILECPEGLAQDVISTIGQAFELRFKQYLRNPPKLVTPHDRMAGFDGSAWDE
How it was run: as §1

CRK SH2 domain = CRK SH2 domain (Homo sapiens, UniProt P46108); experiment: FP saturation binding; settings: result in words
How it was run: as §1

CRKL SH2 domain = CRKL SH2 domain (Homo sapiens, UniProt P46109); experiment: FP saturation binding; settings: result in words
How it was run: as §1

GRAP2 SH2 domain = GRAP2 SH2 domain (Homo sapiens, UniProt O75791); experiment: FP saturation binding; settings: result in words
How it was run: as §2

GRB2 SH2 domain = GRB2 SH2 domain (Homo sapiens, UniProt P62993); experiment: FP saturation binding; settings: result in words
How it was run: as §2

[4] = system: PIK3R-derived SH2 domains; experiment: FP saturation binding, domain family; parameters: species or system human; settings: FP, result in words
How it was run: as §1

PIK3R1 SH2 domains = PIK3R1 SH2 domains (Homo sapiens, UniProt P27986); experiment: FP saturation binding, construct not stated; settings: result in words
How it was run: as §1

PIK3R3 SH2 domains = experiment: FP saturation binding, construct not stated; parameters: species or system human; settings: result in words
How it was run: as §1

PLCG2 SH2 domains = biological target: T7, PLCG2 SH2 domains (Homo sapiens, UniProt P16885); experiment: FP saturation binding, construct not stated; settings: result in words
T7 sequence (P16885 532-735 limits assumed): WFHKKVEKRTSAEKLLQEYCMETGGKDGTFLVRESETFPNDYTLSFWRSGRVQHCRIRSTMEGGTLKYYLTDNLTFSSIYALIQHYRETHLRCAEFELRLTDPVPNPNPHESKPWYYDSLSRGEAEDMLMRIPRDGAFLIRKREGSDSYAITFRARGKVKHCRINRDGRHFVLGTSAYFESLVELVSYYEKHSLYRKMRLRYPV
How it was run: as §1

Sequence of CRK SH2 domain (P46108 13-118 limits assumed): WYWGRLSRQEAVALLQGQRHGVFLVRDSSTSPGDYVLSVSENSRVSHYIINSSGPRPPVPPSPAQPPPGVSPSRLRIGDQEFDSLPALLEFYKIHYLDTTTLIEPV
Sequence of SH2D1A SH2 domain (O60880 6-104 limits assumed): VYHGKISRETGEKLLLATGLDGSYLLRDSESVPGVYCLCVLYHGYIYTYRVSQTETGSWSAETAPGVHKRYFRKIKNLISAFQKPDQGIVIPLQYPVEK
Sequence of CRKL SH2 domain (P46109 14-102 limits assumed): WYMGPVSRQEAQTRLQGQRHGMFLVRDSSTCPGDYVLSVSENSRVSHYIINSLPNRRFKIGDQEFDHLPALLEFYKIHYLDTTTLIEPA
Sequence of PIK3R1 SH2 domains (P27986 2-724): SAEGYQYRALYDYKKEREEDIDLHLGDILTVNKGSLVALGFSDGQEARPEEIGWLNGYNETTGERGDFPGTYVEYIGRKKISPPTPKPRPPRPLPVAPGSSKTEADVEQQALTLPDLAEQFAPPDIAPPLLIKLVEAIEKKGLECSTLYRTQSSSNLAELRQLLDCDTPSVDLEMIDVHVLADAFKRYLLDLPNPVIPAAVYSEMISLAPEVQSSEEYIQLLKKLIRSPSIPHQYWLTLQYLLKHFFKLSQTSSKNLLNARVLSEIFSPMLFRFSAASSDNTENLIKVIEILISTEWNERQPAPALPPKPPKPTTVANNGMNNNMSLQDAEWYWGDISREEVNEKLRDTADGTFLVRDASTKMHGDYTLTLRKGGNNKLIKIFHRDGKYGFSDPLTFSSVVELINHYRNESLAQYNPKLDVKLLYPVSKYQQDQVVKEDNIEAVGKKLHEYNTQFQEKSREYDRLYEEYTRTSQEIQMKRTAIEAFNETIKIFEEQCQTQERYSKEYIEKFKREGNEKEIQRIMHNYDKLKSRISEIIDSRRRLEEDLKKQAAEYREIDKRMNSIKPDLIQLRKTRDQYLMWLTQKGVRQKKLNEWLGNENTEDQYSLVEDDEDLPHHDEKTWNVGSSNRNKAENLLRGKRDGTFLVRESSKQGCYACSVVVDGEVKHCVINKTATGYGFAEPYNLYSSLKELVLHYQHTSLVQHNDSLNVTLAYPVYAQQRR
Sequence of GRB2 SH2 domain (P62993 60-152 limits assumed): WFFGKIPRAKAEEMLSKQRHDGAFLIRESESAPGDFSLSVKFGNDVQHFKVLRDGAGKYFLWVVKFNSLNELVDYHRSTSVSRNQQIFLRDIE
Sequence of GRAP2 SH2 domain (O75791 58-149 limits assumed): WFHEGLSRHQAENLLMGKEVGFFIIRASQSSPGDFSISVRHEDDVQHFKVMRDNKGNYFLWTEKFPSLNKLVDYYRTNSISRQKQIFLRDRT

Substance: DPQDXLLLINCQd [GAB1 Tyr(P)-183]
interaction with SHC1 SH2 domain (SHC1 SH2 domain): interactions were identified
interaction with SHC1 PTB domain [3]: interactions were observed

Substance: DRIFXLVADSEEd [GAB1 Tyr(P)-95]
recruitment of CRK SH2 domain (CRK SH2 domain): CRK SH2 domain recruitment
interaction with SHC1 SH2 domain (SHC1 SH2 domain): interactions were identified

Substance: FENSXIFDINTId [GAB1 Tyr(P)-83]
interaction with SHC1 SH2 domain (SHC1 SH2 domain): interactions were identified
interaction with SHC1 PTB domain [3]: interactions were observed

Substance: KLKRXAWKRRWFd [GAB1 Tyr(P)-24]
recruitment of CRK SH2 domain (CRK SH2 domain): CRK SH2 domain recruitment
interaction with SHC1 PTB domain [3]: interactions were observed

Substance: LPIDXYFPPQKTd [AR Tyr(P)-551]
recruitment of PLCG2 SH2 domains (PLCG2 SH2 domains): recruitment sites
recruitment of PLCG1 SH2 domains (PLCG1 SH2 domains): recruitment sites

Substance: LPPPXQLINVPPd [GAB1 Tyr(P)-162]
interaction with SHC1 SH2 domain (SHC1 SH2 domain): unable to detect

Next, values leading:

recruitment of c-Src family kinase SH2 domains [1]: interactions
recruitment of SH2D1B SH2 domain (SH2D1B SH2 domain): interactions
recruitment of tensin family SH2 domains [2]: interactions
recruitment of SH2D1A SH2 domain (SH2D1A SH2 domain): interactions
recruitment of PLCG1 SH2 domains (PLCG1 SH2 domains): interactions
recruitment of RASA1 SH2 domains (RASA1 SH2 domains): interactions
recruitment of Shp2/PTPN11 SH2 domain (Shp2/PTPN11 SH2 domain): recruit
Substance: CVAPXPSLLSSEd [c-Met Tyr(P)-1365]

recruitment of Shp2/PTPN11 SH2 domain (Shp2/PTPN11 SH2 domain): recruit
Substance: DITVXLLQGRRLd [c-Met Tyr(P)-1295]

recruitment of CRK SH2 domain (CRK SH2 domain): no CRK SH2 domain interactions
recruitment of CRKL SH2 domain (CRKL SH2 domain): CRKL SH2 domain interactions
Substance: DSSLXNLPRSYSd [GAB1 Tyr(P)-259]

recruitment of CRK SH2 domain (CRK SH2 domain): recruited
recruitment of tensin family SH2 domains [2]: recruited
Substance: DVWSXGIFLWELd [c-Kit Tyr(P)-855]

recruitment of GRAP2 SH2 domain (GRAP2 SH2 domain): detectably recruited
recruitment of GRB2 SH2 domain (GRB2 SH2 domain): detectably recruited
Substance: EAALXKNLLHSKd [c-Kit Tyr(P)-703]

recruitment of c-Src family kinase SH2 domains [1]: able to recruit
recruitment of SH2D1B SH2 domain (SH2D1B SH2 domain): able to recruit
interaction with SHC1 SH2 domain (SHC1 SH2 domain): interactions were identified
recruitment of PIK3R (PI3KR) SH2 domains [4]: able to recruit
recruitment of PLCG1 SH2 domains (PLCG1 SH2 domains): able to recruit
recruitment of Shp2/PTPN11 SH2 domain (Shp2/PTPN11 SH2 domain): unable to recruit
Substance: ERVDXVVVDQQKd [GAB1 Tyr(P)-689]

recruitment of CRK SH2 domain (CRK SH2 domain): recruited
recruitment of c-Src family kinase SH2 domains [1]: recruited
Substance: EYCCXGDLLNFLd [c-Kit Tyr(P)-675]

recruitment of SH2D1B SH2 domain (SH2D1B SH2 domain): moderate affinity
recruitment of PLCG1 SH2 domains (PLCG1 SH2 domains): moderate affinity
Substance: IGEHXVHVNATYd [c-Met Tyr(P)-1349]

recruitment of PIK3R1 (PIK3R1 SH2 domains): confirmed
recruitment of PIK3R3 (PIK3R3 SH2 domains): high affinity
Substance: LDENXVPMNPNSd [GAB1 Tyr(P)-447]
